# Screening results: PubChem, several laboratories
# Hits are enriched below; roughly 2.3% of the tested compounds scored in any of these assays.
# GalR3 antag – antagonists of human GalR3; hit rate 0.44% among 360,000; O60755; HEK293 GalR3-CNG cAMP membrane potential fluorescence; galR3 body fused to GalR1 C-terminus; AID 651719; inhibition, % at 3 µM;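 active = inhibition above the screen-wide average plus 3 SD, cut at about 13% in these data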;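 also: forskolin and galanin both at EC90 stimulate the cells; cAMP rise reported by CNG channel membrane potential dye signal; 0% = forskolin plus galanin with DMSO and 100% = forskolin alone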
# Target sequence (O60755 1-299 limits assumed): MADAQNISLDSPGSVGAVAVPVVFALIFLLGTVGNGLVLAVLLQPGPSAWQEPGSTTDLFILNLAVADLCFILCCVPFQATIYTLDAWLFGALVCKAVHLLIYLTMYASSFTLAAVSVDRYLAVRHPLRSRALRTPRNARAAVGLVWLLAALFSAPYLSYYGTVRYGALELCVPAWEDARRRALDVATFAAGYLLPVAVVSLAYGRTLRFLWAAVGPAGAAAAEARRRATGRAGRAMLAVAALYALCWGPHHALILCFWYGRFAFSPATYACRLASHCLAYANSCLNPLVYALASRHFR
# CHT allo act – allosteric activators of human choline transporter CHT. hit rate 0.49% among 310,000. Q9GZV3. CHT-expressing cells, membrane potential dye, choline EC20; stronger effect = higher value; LV-AA mutant CHT in HEK293 cells. B-score at 10 µM;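 active = initial fluorescence not abnormally high and integrated response B-score, plate-corrected, over 3 SD above library mean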
# CHT block – inhibitors of human choline transporter CHT; hit rate 0.86% among 310,000; B-score at 10 µM; Q9GZV3; AID 488975; CHT-expressing cells, membrane potential dye, choline response; stronger effect = lower value;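 active = B-score over 3 SD under the library average, and starting fluorescence ratio not unusually high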;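 also: choline stimulus applied at its EC90 after an EC20 pre-addition; B-score computed on integrated fluorescence ratio after choline addition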
# NR2F2 inh – NR2F2 (human) inhibition, primary screen | inhibition, % at 8.6 µM | hit rate 0.7% among 370,000 | P24468 | HEK293T NGFI-A luciferase reporter, luminescence;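 active = inhibition above a per-plate cutoff, mean inhibition of test wells between control levels plus 3 SD, cut at about 38% in these data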;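 also: cells cotransfected with COUP-TFII expression vector driving the NGFI-A reporter; 0% = median of COUP-TF2 test wells and 100% = reporter-only cells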
# NR2E3 ag-1 – agonists of human NR2E3 nuclear receptor; Q9Y5X4; CHO-S Gal4-NCOR/VP16-NR2E3 two-hybrid, luciferase; inhibition of corepressor binding, % at 3.98 µM; hit rate 0.35% among 360,000;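 active = inhibition above the mean of all tested compounds plus 3 SD, cut at about 70% in these data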;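 also: 0% = DMSO with NR2E3 transfected cells and 100% = cells lacking NR2E3 construct; higher means lower luciferase signal from less NR2E3 corepressor binding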
# NR2E3 ag-2 – agonists of human nuclear receptor NR2E3; GST-NR2E3/biotin-RetCOR TR-FRET, 1536-well; inhibition of corepressor binding, % at 4.78 µM; hit rate 0.12% among 320,000;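 active = percent inhibition above the cutoff of mean plus 3 SD of all tested compounds, set per screening campaign, cut at about 20% in these data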;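 also: 0% = DMSO wells and 100% = biotin wells as full block of FRET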
#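 Material: NR2E3–RetCOR corepressor complex / Incubation: Compound–protein incubation for 5 h at 4 °C / Dosing: compound at 4.8 µM, single dose / Detection: time-resolved FRET / Benchmarks: high control biotin, low control 0.6% DMSO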
# CHT inh conf – confirmation of human choline transporter CHT inhibitors; shares compounds with CHT block; CHT-expressing cells, choline membrane potential dye; LV-to-AA substituted CHT, HEK293 cells; AID 493221; CHT activity remaining % of control (stronger effect = lower value), % at 10 µM; hit rate 70% among 2,400;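 active = choline transporter activity left, mean of duplicates at 10 µM, below buffer-only control mean minus 3 SD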;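 also: depolarization triggered by choline at its EC90 following an EC20 pre-addition; 0% = hemicholinium-3 full block and 100% = buffer-only control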
# HEK293 MPD ctr – activity in parental HEK293 cells lacking CHT | AID 493222 | membrane potential dye, choline response; active = decrease or increase beyond buffer ±3SD | shares compounds with CHT block | membrane potential ratio readout (active if shifted either direction beyond buffer ±3SD; no single direction) at 10 µM | hit rate 4% among 2,400;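 also: parental cells lack the transporter so any hit is non-specific; ratio is peak minus trough fluorescence over baseline after EC90 choline challenge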
# An asterisk follows results filed as active; i = inactive; . = not tested or not shown.
SMILES,GalR3 antag,CHT allo act,CHT block,NR2F2 inh,NR2E3 ag-1,NR2E3 ag-2,CHT inh conf,HEK293 MPD ctr
Cc1cccc(C)c1-n1nnnc1C(C)(C)N1CCN(N=O)CC1,-5,i,-7.2*,15,-10,-3,i,i
Cc1cc(=O)n2nc(N3CCC(C(=O)N4CCN(c5ccccc5)CC4)CC3)sc2n1,-8,i,i,-3,10,3,.,.
CCCCCc1cc(=O)oc2c(C(CCN(CC)CC)c3cc(OC)c(OC)c(OC)c3)c(OC)cc(OC)c12 (stereo not given),-4,i,-5.8*,-1,-1,1,51%*,i
CCOc1ccc(Nc2c3c(nc4ncnn24)CC(C)CC3)cc1 (stereo not given),-1,i,i,-18,0,-1,.,.
COc1cc(-c2c(C(=O)c3ccccc3)[nH]c(N)c2C(N)=O)ccc1O,.,.,.,-12,.,.,.,.
Cc1ccc(CS(=O)Cc2ccc(C(=O)NC3CCCCCC3)o2)cc1 (stereo not given),-1,i,-9.5*,15,-1,-3,36%*,i
O=C(CSc1nc2ncccc2[nH]1)N1CCOCC1,.,.,.,0,.,.,.,.
CC(=O)/C(=N/Nc1ccccc1)Sc1nnc(C(O)c2ccccc2)n1-c1ccccc1 (stereo not given),-1,i,-5*,12,-13,10,i,i
CCCCN(CCCC)S(=O)(=O)c1ccc(NC(=O)c2ccc([N+](=O)[O-])cc2Cl)cc1,-5,i,-6.2*,8,9,-3,70%*,i
Cc1cc(NCCN2CCOCC2)n2c(nc3ccccc32)c1C#N,0,i,i,10,-10,1,.,.
CC1CCN(S(=O)(=O)c2cccc(C(=O)N3CCN(c4ccc(F)cc4)CC3)c2)CC1,-1,i,i,4,30,2,.,.
COC(=O)[C@@]12CCCCC=C1N(CCc1ccc(Cl)cc1)C(=O)[C@H]2CC(=O)NCc1ccc(C)o1,.,.,.,9,.,.,.,.
COc1ccc(C(=O)CSc2nc(C)cc(=O)[nH]2)cc1,-1,i,-5.6*,1,-19,-1,i,i
Cn1c(N2CCN(S(=O)(=O)c3ccc(F)cc3)CC2)nc2ccccc21,-1,i,i,-2,-27,1,.,.
Cc1ccc[n+](CC(=O)c2ccc(Br)cc2)c1,0,i,-10*,-3,-1,.,4.2%*,i
Cc1c(O)ccc(/C(Cc2ccc3ccccc3n2)=N\N)c1O,-2,i,-5.9*,8,17,-2,56%*,i
O=C(NC1CCCCN(Cc2ccc(Cl)cc2)C1=O)c1ccc(-c2ccccc2)cc1 (stereo not given),.,.,.,33,.,.,.,.
COc1ccc(-c2cn(Cc3ccc(C(N)=O)cc3)c(CCN)n2)cc1,3,i,-8.1*,-9,-17,3,i,i
CC(C)(C)c1ccc(C(=O)Nc2cc(Cl)ccc2-c2nn[nH]n2)cc1,.,.,.,-13,.,.,.,.
Cc1c(CN(C)C(=O)CSc2nc(-c3ccco3)cc(C(F)(F)F)n2)cnn1C,2,i,-7*,11,-3,3,69%*,-8.6*
CCN1CCn2c3c(c4cc(Cl)ccc42)CCCC31 (stereo not given),2,i,-5.8*,-11,-18,2,70%*,i
O=C(NNc1ccc(C(F)(F)F)cc1[N+](=O)[O-])c1ccc(NS(=O)(=O)c2ccc(F)cc2)cc1,-1,i,-10*,6,7,-3,52%*,i
CC1=C(C(=O)N2CCCC(CCC(=O)NCc3ccccc3F)C2)OCCO1 (stereo not given),4,i,-6.1*,21,-3,4,i,i
CNc1nc(SC)nc2ccsc12,-4,i,-14*,2,-9,2,4.2%*,i
COc1cccc(N2CCN(C(c3ccccn3)c3nnnn3C(C)(C)C)CC2)c1 (stereo not given),-5,i,-5*,7,-34,0,i,i
SMILES,GalR3 antag,CHT allo act,CHT block,NR2F2 inh,NR2E3 ag-1,NR2E3 ag-2,CHT inh conf,HEK293 MPD ctr
COc1ccc(NS(=O)(=O)c2ccc(N3CCCC3=O)cc2)cn1,7,i,i,0,-10,2,.,.
O=C(c1cccs1)N1CC[C@H]2[C@H](CCCN2Cc2cc(F)cc(F)c2)C1,.,.,.,10,.,.,.,.
C=CCn1c(C)cc(C(=O)COC(=O)c2ccc(N)c([N+](=O)[O-])c2)c1C,-1,i,i,-40,-129,1,.,.
CCc1nnc(NS(=O)(=O)c2ccc(NC(=O)c3ccc(Br)cc3)cc2)s1,-10,i,-6.7*,-3,5,0,36%*,i
FC(F)(F)c1ccc(CN2C[C@@H]3C(c4ccc(C(F)(F)F)cc4)C4(c5cccnc5)CC3(C4)[C@H]2c2ccccc2)cc1 (stereo not given in full),-5,i,i,8,8,-1,.,.
COc1ccc2[nH]c(=O)c(CN(Cc3cccs3)C(=S)Nc3ccccc3)cc2c1,.,i,-5.3*,.,.,-2,i,i
Cc1ccc(NC(=S)N(CCCN2CCCC2)Cc2cccn2Cc2ccc(Cl)cc2)cc1C,-3,i,i,-6,21,-2,.,.
CC(C)(C)C(=O)NC(=S)Nc1cc(C(F)(F)F)ccc1N1CCOCC1,-3,i,-5*,12,24,-1,i,i
C=CC[C@@H]1NN2C(=O)[C@@H](CCc3ccccc3)[C@@H]3c4ccccc4C=NN3[C@@H]2c2ccccc21,.,.,.,-6,.,.,.,.
CCOC(=O)C1=C(CC)Nc2ccccc2N/C1=N\S(=O)(=O)c1ccc2ccccc2c1,-5,i,i,31,-17,2,.,.
COc1ccc(Cn2cnc3c([N+](=O)[O-])c(C)c(C)cc32)cc1,-3,i,-9.4*,0,1,0,34%*,i
O=C(Nc1ccccc1)Nc1nc2ncccn2c1-c1ccc(F)cc1,.,.,.,-14,.,.,.,.
Oc1c(Br)cc(Br)cc1C=Nc1ccc2[nH]ncc2c1,3,i,-5.6*,18,-1,-5,65%*,i
COc1cccc(CCNC(=O)c2ccc(OC)c(OC3CCN(C(C)C)CC3)c2)c1,-2,i,-13*,-17,-6,2,12%*,i
O=C(CCC(=O)N1CCOc2ccc(Cl)cc21)NCc1ccccc1,.,i,-6.3*,0,-8,-1,i,i
O=C(Nc1ccccc1Cl)C1CCCN(c2ncnc3c2nc2n3CCCCC2)C1 (stereo not given),-7,i,-5.2*,29,-13,2,26%*,i
C=CCN1C(=O)[C@@H](CC(=O)N2CCOCC2)[C@]2(C(=O)OC)CCCCC=C12,.,.,.,2,.,.,.,.
CC(=O)c1cc(-c2cc(C(=O)O)cc([N+](=O)[O-])c2)c(=O)n2c1CCC2,.,.,.,-19,.,.,.,.
